Legend:
[1] = target: T1, Neuropeptide Y receptor type 1 (Homo sapiens, UniProt P25929); assay: In vitro binding affinity towards human neuropeptide Y receptor type 1, determined by measuring its ability to displace [125]peptide YY
T1 sequence (P25929 whole entry): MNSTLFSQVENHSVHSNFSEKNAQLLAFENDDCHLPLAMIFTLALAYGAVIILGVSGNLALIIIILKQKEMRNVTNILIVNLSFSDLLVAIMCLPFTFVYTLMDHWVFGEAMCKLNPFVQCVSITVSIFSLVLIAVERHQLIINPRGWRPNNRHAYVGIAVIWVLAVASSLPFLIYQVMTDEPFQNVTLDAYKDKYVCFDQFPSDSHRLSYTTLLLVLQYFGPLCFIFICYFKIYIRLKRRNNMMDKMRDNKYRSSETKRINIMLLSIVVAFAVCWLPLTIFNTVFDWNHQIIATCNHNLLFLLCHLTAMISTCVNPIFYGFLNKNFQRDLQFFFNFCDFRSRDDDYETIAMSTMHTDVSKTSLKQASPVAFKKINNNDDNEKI

SK-N-MC = assay: In vitro functional activity determined by its ability to antagonize 1 nM NPYs inhibition of forskolin -stimulated cyclic AMP accumulation in SK-N-MC cells; format: cell-based, Homo sapiens
Summary of the method: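 SK-N-MC cells were stimulated with forskolin. NPY (1 nM) and antagonist were added at the same time and incubated for only 15 min, to avoid receptor desensitization. Read-out was reversal of the NPY-induced inhibition of cAMP accumulation.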

Ki [1] | SMILES | Ki (SK-N-MC)
5300 nM | Oc1cccc2c1nc(COc1ccc(Cl)cc1)n2CCCC1CCCNC1 (configuration not stated) | 
 | N=C(N)NCCCC(NC(=O)C(c1ccccc1)c1ccccc1)C(=O)NCc1ccc(O)cc1 (configuration not stated) | 11 nM
400 nM | Cc1cccc2nc(COc3ccc(Cl)cc3)n(CCCC3CCCNC3)c12 (configuration not stated) | 
29 nM | Clc1ccc(OCc2nc3c(OCCC4CCCCN4)cccc3n2CCCC2CCCNC2)cc1 (configuration not stated) | 
1280 nM | Clc1ccc(OCc2nc3ccccc3n2CCC2CCCNC2)cc1 (configuration not stated) | 
6 nM | Clc1ccc(OCc2nc3c(OCCC[C@@H]4CCCNC4)cccc3n2CCC[C@@H]2CCCNC2)cc1 | 87 nM
41 nM | Clc1ccc(OCc2nc3c(OCCC[C@H]4CCCNC4)cccc3n2CCC[C@H]2CCCNC2)cc1 | 153 nM
17 nM | Clc1ccc(OCc2nc3c(OCCC[C@@H]4CCCNC4)cccc3n2CCC[C@H]2CCCNC2)cc1 | 65 nM
980 nM | Clc1ccc(OCc2nc3ccccc3n2CCCC2CCNCC2)cc1 | 
30 nM | Clc1ccc(OCc2nc3c(OCCCC4CCCNC4)cccc3n2CCCC2CCCNC2)cc1 (configuration not stated) | 77 nM
16 nM | Clc1ccc(OCc2nc3c(OCCCC4CCCCN4)cccc3n2CCCC2CCCNC2)cc1 (configuration not stated) | 53 nM
7860 nM | Clc1ccc(OCc2nc3ccccc3n2CCC2CCCCN2)cc1 (configuration not stated) | 
3230 nM | Clc1ccc(OCc2nc3ccccc3n2CCCC2CCCCN2)cc1 (configuration not stated) | 
940 nM | Clc1ccc(OCc2nc3ccccc3n2CCC2CCNCC2)cc1 | 
18 nM | Clc1ccc(OCc2nc3c(OCCC4CCCNC4)cccc3n2CCCC2CCCNC2)cc1 (configuration not stated) | 91 nM
7 nM | Clc1ccc(OCc2nc3c(OCCC4CCNCC4)cccc3n2CCCC2CCCNC2)cc1 (configuration not stated) | 15 nM
97 nM | Cc1cccc2c1nc(COc1ccc(Cl)cc1)n2CCCC1CCCNC1 (configuration not stated) | 
1.7 nM | Clc1ccc(OCc2nc3c(OCCCN4CCCCC4)cccc3n2CCCC2CCCNC2)cc1 (configuration not stated) | 2.7 nM
152 nM | Clc1ccc(OCc2nc3c(OCCCC4CCNCC4)cccc3n2CCCC2CCCNC2)cc1 (configuration not stated) | 119 nM
> 100000 nM | Clc1ccc(OCc2nc3ccccc3n2CCN2CCCCC2)cc1 | 
7020 nM | Clc1ccc(OCc2nc3ccccc3n2CCCN2CCCCC2)cc1 | 
27 nM | Clc1ccc(OCc2nc3c(OCCC[C@H]4CCCNC4)cccc3n2CCC[C@@H]2CCCNC2)cc1 | 137 nM
700 nM | Clc1ccc(OCc2nc3ccccc3n2CCCC2CCCNC2)cc1 (configuration not stated) | 
1290 nM | Cc1ccc2c(c1)nc(COc1ccc(Cl)cc1)n2CCCC1CCCNC1.Cc1ccc2nc(COc3ccc(Cl)cc3)n(CCCC3CCCNC3)c2c1 (configuration not stated) | 
43 nM | Clc1ccc(OCc2nc3c(OCCN4CCCCC4)cccc3n2CCCC2CCCNC2)cc1 (configuration not stated) | 240 nM
1210 nM | Clc1ccc(OCc2nc3ccccc3n2CCCCC2CCCNC2)cc1 (configuration not stated) | 

From ChEMBL document CHEMBL1131030, “Synthesis and evaluation of a series of novel 2-[(4-chlorophenoxy)methyl]benzimidazoles as selective neuropeptide Y Y1 receptor antagonists” (J Med Chem, 1998)
